What all share (assay type): functional, Homo sapiens
A short description of assay [1]: Inhibitory activity against the primary liver carcinoma (PLC) cell line PLC/PRF/5.
Assay [2] in a line: Inhibitory activity against Colchicine resistant parent primary liver carcinoma (PLC) cell line PLC/PRF/5. The method in brief:
(§1)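 PLC/PRF/5 cells were precultured 24 h at 37 °C in 5% CO₂ in 96-well plates, then given colchicine at 0.5 μg/mL. Test compounds were added in dilutions of 10⁻²–10⁻⁶ μg/mL and incubated 72 h at 37 °C in 5% CO₂. Survival was read by MTT. IC50 is the μg/mL giving 50% growth inhibition of the colchicine-resistant cells.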

Assay [3] in a line: Inhibitory activity against colchicine resistant parent primary liver carcinoma (PLC) cell line PLC/PRF/5. The method in brief: as §1

Values after ≈ are worked out from the molar mass of the structure shown.

Broadly, the IC50 is the midpoint of a concentration-inhibition curve.

On to `C[C@]12CCC3C(CC[C@@H]4CC(=O)CC[C@]34C)C1=CC[C@@H]2c1ccc(=O)oc1` (stereo partly drawn), for which the half-maximal inhibitory concentration (IC50) came out at 4.9 µg/mL (≈ 13.4 µM) in assay [1] and 7.8 µg/mL (≈ 21.3 µM) in assay [2].

On to `C[C@]12CC[C@H](O)C[C@H]1CC[C@@H]1[C@@H]2[C@H](O)C[C@]2(C)[C@@H](c3ccc(=O)oc3)CC[C@]12O` [GAMABUFOTALIN], for which the IC50 in assay [3] worked out at 0.0008 µg/mL (≈ 0.00199 µM); in assay [1] it was 0.00023 µg/mL (≈ 0.000571 µM).

For `C[C@]12CC[C@H](O)C[C@@]1(O)CC[C@@H]1[C@@H]2CC[C@]2(C)[C@@H](C3=CC(=O)OC3)CC[C@]12O` [PERIPLOGENIN], the IC50 in assay [3] came out at 0.75 µg/mL (≈ 1.92 µM); in assay [1], 0.061 µg/mL (≈ 0.156 µM).

Consider `C[C@]12CC[C@H](O)C[C@@]1(O)CC[C@@H]1[C@@H]2CC[C@]2(C)[C@@H](c3ccc(=O)oc3)CC[C@]12O` [TELOCINOBUFAGIN], for which the values for the 50% inhibitory concentration (IC50) in assay [3] and in assay [1] were 0.0026 µg/mL (≈ 0.00646 µM) and 0.000345 µg/mL (≈ 0.000857 µM), respectively.

The values above are taken from ChEMBL document CHEMBL1135672, “QSAR evaluation of the Ch'an Su and related bufadienolides against the colchicine-resistant primary liver carcinoma cell line PLC/PRF/5(1)” (J Med Chem, 2002).
